Data reported in ChEMBL document CHEMBL3425427, “Pyrido[4,3-e][1,2,4]triazolo[4,3-a]pyrazines as Selective, Brain Penetrant Phosphodiesterase 2 (PDE2) Inhibitors” (ACS Med Chem Lett, 2015).
Active and inactive are the calls of the source. The calls are words filed in the database; no cut-off is given here.

Columns and labels:
[1] = Ratio of drug level in brain to plasma of Sprague-Dawley rat at 10 mg/kg, sc after 1 hr; type: ADME, organism-based; set-up: dose 10 mg/kg, route subcutaneous; conditions: read-out: BPR
How it was run: (§1)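 Fed male Sprague-Dawley rats, n = 2 per time point, given 10 mg/kg s.c. in 20% HPβCD at pH 3.5−4. Brain and plasma levels taken 1 h after dosing; brain-to-plasma ratio computed from these.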

[2] = Drug level in Sprague-Dawley rat brain homogenates at 10 mg/kg, sc after 1 hr; type: ADME, organism-based; set-up: dose 10 mg/kg, route subcutaneous; conditions: read-out: Drug uptake; how it was run: as §1
[3] = Unbound fraction in Sprague-Dawley rat brain homogenates at 10 mg/kg, sc after 5 hrs at 37 degC by rapid equilibrium dialysis; type: ADME, organism-based; set-up: dose 10 mg/kg, route subcutaneous; conditions: brain homogenate
How it was run: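 Unbound fraction measured in rat brain homogenate by rapid equilibrium dialysis, 5 h incubation at 37 °C.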

[4] = Drug metabolism in human liver microsomes at 1 uM incubated for 15 mins at 37 degC; type: ADME; conditions: read-out: Drug metabolism
How it was run: (§2)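 Compound at 1 μM incubated 15 min at 37 °C with human or rat liver microsomes; read-out is percent metabolized.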

[5] = Drug metabolism in rat liver microsomes at 1 uM incubated for 15 mins at 37 degC; type: ADME; conditions: read-out: Drug metabolism; how it was run: as §2
[6] = biological target: T1, cAMP and cAMP-inhibited cGMP 3',5'-cyclic phosphodiesterase 10A (Rattus norvegicus, UniProt Q9QYJ6); assay: Inhibition of 6-His-tagged rat recombinant PDE10A expressed in Sf9 cells using [3H]cAMP incubated for 60 mins by scintillation proximity assay
T1 sequence (Q9QYJ6 whole entry): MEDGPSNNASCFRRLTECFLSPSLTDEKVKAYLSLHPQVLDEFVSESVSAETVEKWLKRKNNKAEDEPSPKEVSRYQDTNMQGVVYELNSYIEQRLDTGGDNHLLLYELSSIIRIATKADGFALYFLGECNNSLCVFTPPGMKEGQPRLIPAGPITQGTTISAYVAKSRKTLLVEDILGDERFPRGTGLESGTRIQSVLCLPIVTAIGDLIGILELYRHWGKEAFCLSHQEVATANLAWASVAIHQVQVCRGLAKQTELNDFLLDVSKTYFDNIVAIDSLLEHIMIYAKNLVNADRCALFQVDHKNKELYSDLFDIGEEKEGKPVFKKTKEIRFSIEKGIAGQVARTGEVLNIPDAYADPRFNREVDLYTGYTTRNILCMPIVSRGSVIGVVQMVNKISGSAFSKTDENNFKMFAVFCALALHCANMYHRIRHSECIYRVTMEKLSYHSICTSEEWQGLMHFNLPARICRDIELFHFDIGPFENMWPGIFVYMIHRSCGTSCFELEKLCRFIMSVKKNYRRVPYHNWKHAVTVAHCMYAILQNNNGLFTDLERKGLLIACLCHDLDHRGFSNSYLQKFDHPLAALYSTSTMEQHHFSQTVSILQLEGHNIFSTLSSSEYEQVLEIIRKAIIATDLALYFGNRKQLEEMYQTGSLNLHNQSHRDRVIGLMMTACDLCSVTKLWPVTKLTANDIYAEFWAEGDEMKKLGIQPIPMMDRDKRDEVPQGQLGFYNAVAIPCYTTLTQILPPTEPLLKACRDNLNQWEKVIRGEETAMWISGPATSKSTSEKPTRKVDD

[7] = Dissociation constant, pKa of the compound; type: physicochemical
Rattus norvegicus [8] = assay: In vivo PDE2 occupancy in Wistar rat assessed as inhibition of specific binding of [3H]-4-((1-(5-butoxypyridin-3-yl)-4-methyl-[1,2,4]triazolo[4,3-a]quinoxalin-8-yl)methyl)morpholine radiotracer up to 10 mg/kg, po and pre-treated with 2.5 mg/kg, sc PDE10 inhibitor MP10; type: functional, organism-based
Rattus norvegicus [9] = assay: In vivo PDE2 occupancy in Wistar rat assessed as inhibition of specific binding of [3H]-4-((1-(5-butoxypyridin-3-yl)-4-methyl-[1,2,4]triazolo[4,3-a]quinoxalin-8-yl)methyl)morpholine radiotracer and pre-treated with 2.5 mg/kg, sc PDE10 inhibitor MP10; type: functional; conditions: route subcutaneous

SMILES	Kp at 1 h [1]	concentration at 1 h [2] [ng/g]	fraction unbound at 5 h [3]	metabolised at 0.25 h, 1 µM [4] [%]	metabolised at 0.25 h, 1 µM [5] [%]	IC50 [6] [µM]	pKa [7]	Activity (Rattus norvegicus [8])	ED50 (Rattus norvegicus [9]) [mg/kg]
Cc1nc2cccnc2n2c(-c3ccccc3Cl)nnc12							1		
Cc1nc2ccncc2n2c(-c3cc(COCC(F)(F)F)ccc3Cl)nnc12	1.1	370	0.1	12	77			inactive	3.6
COCCOc1ccc(Cl)c(-c2nnc3c(C)nc4ccncc4n23)c1	0.44	801	0.17	5	18	9.12			

Continued, in another order:

Kp at 1 h [1]	concentration at 1 h [2] [ng/g]	fraction unbound at 5 h [3]	metabolised at 0.25 h, 1 µM [4] [%]	metabolised at 0.25 h, 1 µM [5] [%]	IC50 [6] [µM]	pKa [7]	SMILES	Activity (Rattus norvegicus [8])	ED50 (Rattus norvegicus [9]) [mg/kg]
0.69	807	0.026	34	98			CCCCOc1ccc(Cl)c(-c2nnc3c(C)nc4ccncc4n23)c1		
			3	11	8.91		Cc1nc2ccncc2n2c(-c3cc(OC(F)(F)F)ccc3Cl)nnc12		
